Data set [1] relates to OSBP levels in HCT-116 and HEK293 cells. The experiment in a line: OSBP expression in cells upon 24 h compound treatment. It is filed as cell-based, human. To be noted: for effect on OSBP cellular levels: OSW-1 1 nM, Taxol 10 nM, ITZ, THEV, TTP 10,000 nM, HEK293 and HCT-116; for effect of co-administration on OSW-1-induced reduction of OSBP levels: 10,000 nM compound with 1 nM OSW-1, HEK293 and HCT116. In short, it runs like this: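 HCT-116 (McCoy's 5A, 10% serum, 1% penicillin-streptomycin) or HEK293 cells seeded 5×10^5 per well, 20 h at 37 °C. Compound diluted from stock in complete medium, alone or with 1 nM OSW-1 co-treatment, for 24 h; DMSO vehicle control. Lysates immunoblotted for OSBP (A-5 antibody), β-actin as loading reference. Bands averaged over independent experiments.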

Data set [2] has as its system OSBP levels in HeLa cells. The experiment in a line: OSBP levels in HeLa cells after 6 h treatment and 24 h compound-free recovery. To be noted: 6 h OSW-1 (10 nM) treatment, 24 h recovery, just prior to viral infection. Format: cell-based, human. The method, boiled down: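 HeLa cells exposed 6 h to compound in complete medium, washed three times, then held 24 h in compound-free complete medium. OSBP read by Western blot (A-5 antibody, β-actin reference) at the time point corresponding to viral inoculation in washout antiviral runs.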

Data set [3] concerns HCT-116 cells. Briefly: Trypan Blue cell viability assay. Conditions: for effect on cell population (cell counting after Trypan blue staining): 24 h, OSW-1 1 nM, ITZ, THEV, TTP 10,000 nM, each alone. Format: cell-based.
In data set [4] the test system is HeLa cells. The experiment in a line: 48 h cytotoxicity assay. It is filed as cell-based. To be noted: for effect of co-administration on antiproliferative OSW-1 activity, HeLa: 48 h, compound at 10,000 nM with OSW-1.
For data set [5], the system named is HEK293 cells. The experiment in a line: 48 h cytotoxicity assay. Format: cell-based. Conditions: read-out: growth inhibition 50% (GI50), HEK293 cells; 48 h treatment.
Data set [6] concerns OSBP localization in HCT-116 cells. The experiment in a line: immunofluorescence imaging of endogenous OSBP localization. It is filed as cell-based. Conditions: for OSBP cellular localization: 24 h, OSW-1 1 nM, 25-OHC, ITZ, TTP, THEV 10,000 nM, Golgi marker TGN46; for OSBP cellular localization on co-administration with OSW-1: 24 h, 10,000 nM compound with 1 nM OSW-1.
Data set [7] concerns the target T1, human OSBP (Homo sapiens, UniProt P22059).
T1 sequence (P22059 1-807): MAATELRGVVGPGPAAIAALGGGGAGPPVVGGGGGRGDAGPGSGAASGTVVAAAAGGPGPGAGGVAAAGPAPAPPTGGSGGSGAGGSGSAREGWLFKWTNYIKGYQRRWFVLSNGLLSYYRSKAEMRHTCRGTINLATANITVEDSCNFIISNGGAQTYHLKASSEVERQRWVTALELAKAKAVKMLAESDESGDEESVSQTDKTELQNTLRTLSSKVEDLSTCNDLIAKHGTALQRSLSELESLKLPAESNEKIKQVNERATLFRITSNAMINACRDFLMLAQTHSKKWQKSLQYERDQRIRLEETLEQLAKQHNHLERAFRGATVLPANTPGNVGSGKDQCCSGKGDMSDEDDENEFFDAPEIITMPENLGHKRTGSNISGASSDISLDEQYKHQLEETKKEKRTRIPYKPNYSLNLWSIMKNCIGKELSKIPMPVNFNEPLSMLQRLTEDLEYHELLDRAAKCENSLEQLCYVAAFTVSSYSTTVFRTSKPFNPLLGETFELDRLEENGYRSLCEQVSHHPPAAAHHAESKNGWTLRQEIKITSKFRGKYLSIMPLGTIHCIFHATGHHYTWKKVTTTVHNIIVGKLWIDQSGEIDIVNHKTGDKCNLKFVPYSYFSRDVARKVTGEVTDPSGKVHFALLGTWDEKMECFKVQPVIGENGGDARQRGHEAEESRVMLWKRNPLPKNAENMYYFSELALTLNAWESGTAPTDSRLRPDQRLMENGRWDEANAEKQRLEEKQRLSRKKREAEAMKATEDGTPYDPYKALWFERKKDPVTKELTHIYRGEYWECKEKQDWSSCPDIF
To be noted: cited from earlier work.

Data set [8] addresses T2, human ORP4 (Homo sapiens, UniProt Q969R2).
T2 sequence (Q969R2 1-916): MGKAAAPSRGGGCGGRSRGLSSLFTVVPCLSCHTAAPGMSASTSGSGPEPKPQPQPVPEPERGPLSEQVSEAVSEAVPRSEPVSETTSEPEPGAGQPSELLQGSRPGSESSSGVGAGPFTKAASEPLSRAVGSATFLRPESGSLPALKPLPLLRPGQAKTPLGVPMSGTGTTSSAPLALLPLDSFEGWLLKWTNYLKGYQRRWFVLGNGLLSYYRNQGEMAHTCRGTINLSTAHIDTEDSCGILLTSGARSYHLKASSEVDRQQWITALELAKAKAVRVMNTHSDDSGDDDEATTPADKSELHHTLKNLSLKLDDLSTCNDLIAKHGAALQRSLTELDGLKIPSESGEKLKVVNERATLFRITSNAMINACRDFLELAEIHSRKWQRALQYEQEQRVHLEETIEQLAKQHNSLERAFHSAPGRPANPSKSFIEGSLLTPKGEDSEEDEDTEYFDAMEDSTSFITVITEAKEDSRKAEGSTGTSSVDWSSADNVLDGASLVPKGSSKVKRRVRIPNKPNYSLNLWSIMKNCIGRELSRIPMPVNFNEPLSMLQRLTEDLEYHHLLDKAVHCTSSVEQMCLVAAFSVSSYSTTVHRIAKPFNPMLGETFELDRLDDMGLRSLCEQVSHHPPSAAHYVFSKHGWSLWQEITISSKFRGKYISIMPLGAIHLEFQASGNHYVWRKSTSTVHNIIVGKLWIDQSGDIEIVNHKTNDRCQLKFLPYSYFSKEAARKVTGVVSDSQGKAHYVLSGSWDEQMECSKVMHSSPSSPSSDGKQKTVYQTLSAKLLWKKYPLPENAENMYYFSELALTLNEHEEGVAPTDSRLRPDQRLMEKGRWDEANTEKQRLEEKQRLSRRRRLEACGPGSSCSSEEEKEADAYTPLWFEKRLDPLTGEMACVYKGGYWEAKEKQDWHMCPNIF
Conditions: cited from earlier work.

The test system of data set [9] is Coxsackievirus A9 (strain CoxA9–01). Conditions: HeLa; 1 nM OSW-1; infection 24 h after treatment ended; cited from earlier work.
Data set [10] has as its system Echovirus 2 (strain Echo2–01). Conditions: HeLa; 1 nM OSW-1; infection 24 h after treatment ended; cited from earlier work.
For data set [11], the system named is OSBP levels in cells. Conditions: cited from earlier work.
In data set [12] the test system is cells. Conditions: 6 h OSW-1 treatment of cells; cited from earlier work.
For data set [13], the system named is immortalized cell lines. The experiment in a line: 48 h assay for cell metabolic activity. Format: cell-based. Conditions: at <10,000 nM concentrations, Fig. 4B, Supp. Fig. 1.
For data set [14], the target named is T1, human OSBP. The experiment in a line: 96-well [3H]-25-OHC competitive binding assay, OSBP. Conditions: compound at 10,000 nM; 20 nM 3H-25-OHC.
Data set [15] has as its target T2, human ORP4. The experiment in a line: 96-well [3H]-25-OHC competitive binding assay, ORP4. To be noted: compound at 10,000 nM; 20 nM 3H-25-OHC. The method, boiled down:
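Inhibition of 20 nM [3H]-25-OHC binding to human ORP4 overexpressed in […] cell lysate, run in 96-well competitive format; […].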

For data set [16], the target named is full-length GFP-OSBP. To be noted: read-out: KD for full-length GFP-OSBP; microscale thermophoresis; cited from earlier work. On the technique in general: MST reads how a fluorescent partner responds to local heating, with and without ligand.
The subject of data set [17] is N-terminal OSBP FFAT domain with VAP-A. Conditions: BiMC assay; cited from earlier work.
The subject of data set [18] is OSBP C-terminal ORD. To be noted: OSBP proteolyzed fragments; cited from earlier work.

Entries after “also recorded” stand apart in the source; their conditions may differ.

The values that follow come from PMC10786240 (Antiviral research, 2019).

One may read the GI50 as the concentration that inhibits growth by half. By Kd is commonly meant the free concentration of one partner at which half of the binding sites on the other are occupied at equilibrium, for simple one-to-one binding.

As to `CC(=O)O[C@H]1C(=O)[C@@]2(C)[C@H]([C@H](OC(=O)c3ccccc3)[C@]3(O)C[C@H](OC(=O)[C@H](O)[C@@H](NC(=O)c4ccccc4)c4ccccc4)C(C)=C1C3(C)C)[C@]1(OC(C)=O)CO[C@@H]1C[C@@H]2O` [Taxol], the “effect on OSBP cellular levels” value in data set [1] was “OSBP levels are not reduced”.

On to `COc1ccc(C(=O)O[C@H]2[C@H](O[C@@H]3[C@@H](OC(C)=O)[C@H](O[C@H]4C[C@H]5[C@@H]6CC=C7C[C@@H](O)CC[C@]7(C)[C@H]6CC[C@]5(C)[C@@]4(O)[C@H](C)C(=O)CCC(C)C)OC[C@@H]3O)OC[C@@H](O)[C@@H]2O)cc1` [OSW-1], for which the “effect on OSBP cellular levels” value in data set [1] is given as “pronounced reduction of OSBP cellular levels”. Moreover, the “reduction of cellular OSBP levels” value in [2] is given as above 90%. Moreover, the “effect on cell population (cell counting after Trypan blue staining)” value (“effect on cell population” below) in data set [3] is listed as 15–20%. Also, the GI50 in [4] (read-out: growth inhibition 50% (GI50), HeLa cells, 48 h treatment) came out at 330 pM; in [5], 220 pM. Moreover, in [6], the OSBP cellular localization result is “remaining OSBP is tightly grouped around one location”. Further, the “Ki, competitive inhibition of 25-OHC binding to OSBP” value in [7] was “low nanomolar”. Further, the “Ki, competitive inhibition of 25-OHC binding to ORP4” value in data set [8] is reported as “low nanomolar”. Also, in data set [9], the “prophylactic antiviral protection, Cosackievirus 9a” value is reported as “conferred significant antiviral protection”. The “prophylactic antiviral protection, Echovirus 2” value in data set [10] is “conferred significant antiviral protection”. For the same compound, in [11] (1 nM OSW-1 for 6 h, then compound removed), the “duration of repression of OSBP levels after compound treatment is stopped” value is 72 h. In data set [11] (short duration (1–6 h), non-cytotoxic dose), the “reduction of OSBP levels in cells” value is above 90%. Besides, in data set [12], the “cytotoxicity of 6 h treatment” value is “not cytotoxic nor anti-proliferative”.

Take `CC1(C)C[C@H]2[C@@H]3CC=C4C[C@@H](OC5CCCCO5)CC[C@]4(C)[C@H]3CC[C@]2(C)[C@H]1O` (stereo partly shown) [THEV]: in data set [1], the “effect of co-administration on OSW-1-induced reduction of OSBP levels” value is reported as “partially blocks the reduction of OSBP levels” and the “effect on OSBP cellular levels” value is listed as “do not reduce OSBP levels”. Also, the “effect of co-administration with OSW-1 on cell population (Trypan blue)” value in data set [3] (24 h, 10,000 nM compound with 1 nM OSW-1) was “rescues cell population numbers”. Also, the “effect on cell population” value in [3] was “does not affect the cell population”. In data set [13], the antiproliferative activity result is given as “no antiproliferative activity”. Besides, the “effect of co-administration on antiproliferative OSW-1 activity, HeLa” value in data set [4] was “does not significantly affect the antiproliferative OSW-1 activity”. Further, in [6], the “OSBP cellular localization on co-administration with OSW-1” value was “produces cellular localization effects with elements of both OSW-1 and THEV treatment alone”; the OSBP cellular localization entry is “induces OSBP localization to confined area tightly packed with the Golgi marker”.

As for `CCC(C)n1ncn(-c2ccc(N3CCN(c4ccc(OCC5COC(Cn6cncn6)(c6ccc(Cl)cc6Cl)O5)cc4)CC3)cc2)c1=O` (stereo not shown) [ITZ, itraconazole], the “inhibition of 25-OHC binding to OSBP” value in data set [14] is on record as “no 25-OHC inhibition binding”. Further, the “inhibition of 25-OHC binding to ORP4” value in data set [15] is given as “no 25-OHC inhibition binding”. Besides, in [1], the “effect of co-administration on OSW-1-induced reduction of OSBP levels” value is “partially blocks the reduction of OSBP levels” and the “effect on OSBP cellular levels” value is “do not reduce OSBP levels”. Further, the “effect on cell population” value in data set [3] is given as 15–20%. Moreover, the antiproliferative activity result in data set [13] is “no antiproliferative activity”. In addition, the “effect of co-administration on antiproliferative OSW-1 activity, HeLa” value in [4] is reported as “does not significantly affect the antiproliferative OSW-1 activity”. In addition, in [6], the “OSBP cellular localization on co-administration with OSW-1” value is given as “produces a tight localization of OSBP with a stronger signal than OSW-1 alone” and the OSBP cellular localization entry is “causes OSBP to adopt a more punctate pattern closely associated with the Golgi marker”. Further, in [16], the Kd is around 430000 pM. Besides, in data set [17], the “inhibition of OSBP FFAT domain interaction with VAP-A” value was “Neither ITZ (3) or TTP (5) substantially inhibited”. The “effect on ORD lipid transfer activity” value in data set [18] is “blocked the ORD transfer activity of both sterols and PI4P”.

In the case of `C[C@H](CCCC(C)(C)O)[C@H]1CC[C@H]2[C@@H]3CC=C4C[C@@H](O)CC[C@]4(C)[C@H]3CC[C@]12C` [25-OHC, 25-hydroxycholesterol], in [6], the OSBP cellular localization entry was “strongly colocalizes OSBP with the Golgi marker in a small area”. Moreover, in data set [11], the “effect on OSBP levels in cells” value is reported as “does not reduce OSBP levels in cells; also recorded: do not reduce OSBP levels”.

For the compound `CC(C)=CCC/C(C)=C/Cc1c(O)cc(/C=C/c2cc(O)c3c(c2)C[C@@H]2C(C)(C)[C@H](O)[C@H](O)C[C@@]2(C)O3)cc1O` [schweinfurthin A], the “effect on OSBP levels in cells” value in data set [11] was “do not reduce OSBP levels”.
